# High-throughput results from PubChem.
# KCNK9 inh = human KCNK9 channel inhibition | Q9NPC2 | HEK293 KCNK9, FluxOR thallium flux fluorescence; hits give low values | B-score at 10 µM | 1.2% of 310,000 active;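 active means ratio B-score over 3 SD below the library mean, with starting fluorescence within 5 SD of its mean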;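 further: negative B-score means less thallium flux so channel inhibition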
# KCNQ1 inh = blocks the human KCNQ1 potassium channel; P51787; CHO-K1 KCNQ1, FluxOR thallium flux fluorescence; hits give high values; B-score at 10 µM; 1.3% of 310,000 active; AID 2642;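 active means compounds whose thallium flux B-score, printed positive for inhibition, exceeds three library SD while starting fluorescence stays within three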;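 further: channel opened by potassium depolarization with thallium stimulus after 20 min compound exposure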
# KCNQ1 pot = human KCNQ1 channel potentiation or activation. P51787. CHO-K1 KCNQ1, thallium flux FluxOR fluorescence; hits give high values. B-score at 10 µM. 0.35% of 310,000 active;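 active means fluorescence ratio B-score, a plate-corrected score, at least three library SD, with initial intensity B-score within 5 SD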
#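 Medium – assay buffer, equal DMSO in all wells · Material – CHO-K1 cell line with stable KCNQ1 potassium channel expression · Signal – kinetic FluxOR thallium fluorescence, 10-s 1-Hz baseline, 110-s post-stimulus read · Compound – single concentration per compound, DMSO matched to controls · Schedule – 37 °C overnight plating, 90-min dark dye load, 20-min compound pretreatment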
# KCC2 mod = modulates chloride dependent transport by human KCC2; Q9H2X9; B-score of Tl+ flux slope (higher = more flux/activation; lower = inhibition) at 10 µM; 2.2% of 190,000 active; KCC2 cells, thallium flux FluoZin-2 fluorescence;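 active means thallium flux slope and its plate-corrected score both differing from the plate sample mean at a set confidence after two filtering rounds, in either direction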;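 further: slope of fluorescence scaled to starting intensity during 10 to 20 s after thallium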
# KCNK3 block = human KCNK3 channel inhibition, primary screen; AID 602410; B-score at 10 µM; 0.84% of 340,000 active; CHO-KCNK3 thallium flux, FluxOR fluorescence; hits give low values;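 active means B-score under library mean minus 4 SD, starting fluorescence ratio at most library mean plus 5 SD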;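 further: more negative B-score means stronger inhibition of thallium flux through KCNK3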
# Target sequence (O14649 whole entry, looked up): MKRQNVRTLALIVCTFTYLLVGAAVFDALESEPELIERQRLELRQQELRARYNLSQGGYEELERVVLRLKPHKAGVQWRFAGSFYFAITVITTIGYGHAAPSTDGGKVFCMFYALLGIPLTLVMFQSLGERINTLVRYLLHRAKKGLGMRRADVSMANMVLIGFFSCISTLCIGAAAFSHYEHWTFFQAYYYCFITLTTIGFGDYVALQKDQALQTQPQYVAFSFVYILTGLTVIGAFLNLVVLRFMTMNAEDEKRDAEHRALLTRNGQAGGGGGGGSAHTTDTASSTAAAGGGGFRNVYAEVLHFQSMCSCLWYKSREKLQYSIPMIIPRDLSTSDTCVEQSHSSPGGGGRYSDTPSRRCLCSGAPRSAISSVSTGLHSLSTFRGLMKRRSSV
# hERG protect = shields human hERG channel from block by proarrhythmic agents; activation (rescue from dofetilide block), less the hit threshold, % at 10 µM; Q12809; CHO-hERG, FluxOR thallium flux, dofetilide IC70 present; AID 1511; 0.51% of 310,000 active;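 active means activation above the mean of controls blocked by dofetilide plus 5 SD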;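 further: thallium influx through hERG after potassium depolarization seen as dye fluorescence rise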
# Numbers without * were called inactive; i = inactive; · = no result given. Only some compounds are listed: those with a hit (about 4.1% of all), similar ones and a draw of the others.
SMILES,KCNK9 inh,KCNQ1 inh,KCNQ1 pot,KCC2 mod,KCNK3 block,hERG protect
CS(=O)(=O)c1cccc(-c2nnc(NC(=O)C3=COCCO3)o2)c1,i,i,i,·,i,-12
CC(C)OC(=O)CN1C(=O)S/C(=C/c2ccc(N3CCCCC3)o2)C1=O,-7.8*,i,i,-0.6,i,0
Cc1ccc(OCC(=O)NNC(=S)NC(=O)C2CCCCC2)c(C)c1,i,i,8*,·,i,-5
C/C(=N\NC(=O)c1nn(C)c(C)c1Br)c1ccc(NC(=O)c2ccoc2C)cc1,-7.9*,i,i,-0.27,i,-5
CCOc1ccc(S(=O)(=O)N2CCC(C(=O)NCc3ccncc3)CC2)cc1C,i,i,i,·,i,-8
CC1CC(C)CN(C(=O)C(Cc2ccccc2)NC(=O)c2ccccc2)C1 (stereo not given),i,i,i,·,i,-10
CC(C)n1c2ccccc2c2cc([N+](=O)[O-])ccc21,i,i,i,0.25,i,1
CC1(C)CC2CC(C)(CN2C(=O)COC(=O)c2ccccc2C(F)(F)F)C1 (stereo not given),·,·,·,·,i,·
Cc1sc2nc3c(C(=O)N4CCCC4)cc(C(=O)c4ccccc4O)cn3c(=O)c2c1C,i,i,i,-1.1,i,-10
COc1ccc(C(=O)Nc2ccccc2C(=O)NCc2cccnc2)cc1,i,i,i,·,i,-19
CCOC(=O)C1CCN(c2ncnc3c2oc2ccccc23)CC1,i,i,i,-1.7,-9.9*,-19
COc1ccccc1C(=O)NC(=O)COC(=O)CNC(=O)c1ccc(Cl)c([N+](=O)[O-])c1,i,i,i,·,i,-17
O=C(OCc1ccccc1F)c1cnc(Cl)c(Cl)c1,i,i,i,·,i,-2
c1ccc2c(c1)oc1c(NCc3ccc4c(c3)OCO4)ncnc12,i,i,i,-5.1*,i,-2
Cc1ccc(CNC(=O)C2(NC(=O)Nc3ccc(C)cc3)CCCCC2)cc1,i,i,i,·,i,4.6*
CC(C)(C)n1nc2c(c1NC(=O)Cc1ccc([N+](=O)[O-])cc1)CS(=O)(=O)C2,i,i,i,·,i,-8
OC(CSc1ccccc1Cl)CN1CCN(c2ccc(F)cc2)CC1 (stereo not given),i,i,i,·,i,-17
COc1ccc(C(=O)Nc2sc(C)c(-c3ccccc3)c2C#N)cc1OC,i,6*,i,-1.7,-11*,-5
CC(Sc1nnc(Cc2ccccc2)n1C)C(=O)NC1CC1 (stereo not given),·,·,·,·,i,·
CC1CC(C)CN(C(=O)/C=C/c2ccc(S(=O)(=O)N3CCOCC3)cc2)C1 (stereo not given),·,·,·,·,i,·
COc1ccc2oc(C(=O)N(C)CCOc3ccccc3)c(C)c2c1,i,i,i,·,i,-16
CCOc1ccc(C(=O)N2CCc3ccccc32)cc1OCC,i,i,i,·,i,-10
COC(=O)c1ccc(COC(=O)c2ccc(C)c(S(=O)(=O)N3CCCCC3)c2)cc1,·,·,·,·,-9.2*,·
COc1ccccc1OC(=O)Nc1ccc(Cl)cc1,i,6*,i,·,i,-10
CC(OC(=O)c1cc2c(ccc3ccccc32)oc1=O)c1nc2ccccc2s1 (stereo not given),i,9*,i,-1.3,i,-33
SMILES,KCNK9 inh,KCNQ1 inh,KCNQ1 pot,KCC2 mod,KCNK3 block,hERG protect
N#Cc1c(N2CCN(C(=O)c3ccco3)CC2)nc(-c2ccccc2)c2c1CCCC2,i,i,i,·,i,-29
Cc1ccc(C)c(NC(=S)c2nc3ccccc3s2)c1,i,i,i,22*,i,-6
Cc1ccc(NC(=O)CCN2C(=O)NC3(CCCC3)C2=O)cc1S(=O)(=O)N1CCOCC1,·,·,·,·,i,·
O=C(OCc1c(-c2ccccc2)ncc2ccccc12)N1CCOCC1,·,·,·,·,i,·
O=C(NNC(=O)c1ccc(O)cc1O)c1ccc(Cl)cc1,i,6*,i,·,i,-12
Cn1cnnc1SCC(=O)NC1CCCc2ccccc21 (stereo not given),i,i,i,1.1,i,-7
COc1ccc(CCNC(=O)c2cc(S(=O)(=O)N3CCOCC3)cn2C)cc1OC,i,i,i,·,i,-12
CCc1ccc(C(C)NC(=O)C2(C)CC2(Br)Br)cc1 (stereo not given),i,i,i,0.31,i,4.9*
